HIF activator: HIF pathway transcriptional activators, primary screen, cell-based, U2OS HRE-luciferase, luminescence; U2OS HRE-luciferase reporter; normalized: DMSO 0%, desferrioxamine 100%; activation, % at 7.5 µM (by protocol); actives 0.32% (n = 300,000); AID 1910, 2009;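 active = mean activation of at least 10% of the iron chelator positive control signal, with at least half of replicates also reaching 10%; inconclusive = mean and replicate majority disagree about reaching 10%; inactive = mean and most replicates under 10%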
AI-2 QS modul: Vibrio harveyi AI-2 quorum sensing modulators, primary screen, JMH597 strain, luminescence/OD600 ratio; Vibrio harveyi JMH597 AI-2 luminescence/OD600 ratio, 9 h; active compounds read low; strain lacks LuxN and CqsS sensors; 0 = neutral-control median; activity change, % at 7.5 µM; actives 0.4% (n = 300,000); in the data active = activity change below about -75%, passing the limit was not always enough; inconclusive = no clear call, values can overlap the other calls;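 note: luminescence divided by OD600 gain over 9 h not by final OD600 alone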
CendR NRP1 mod: modulators of CendR peptide binding to NRP-1, primary screen, biochemical, fluorescence polarization, uHTS; FAM-RPARPAR peptide binding to NRP-1; inhibition, % at 25 µM; actives 0.85% (n = 360,000);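 active = inhibition or corrected inhibition above about 18%, plus a signal ratio from 0.5 to 1.5, limit read from the data, passing the limit was not always enough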
Target sequence (O14786 whole entry, looked up): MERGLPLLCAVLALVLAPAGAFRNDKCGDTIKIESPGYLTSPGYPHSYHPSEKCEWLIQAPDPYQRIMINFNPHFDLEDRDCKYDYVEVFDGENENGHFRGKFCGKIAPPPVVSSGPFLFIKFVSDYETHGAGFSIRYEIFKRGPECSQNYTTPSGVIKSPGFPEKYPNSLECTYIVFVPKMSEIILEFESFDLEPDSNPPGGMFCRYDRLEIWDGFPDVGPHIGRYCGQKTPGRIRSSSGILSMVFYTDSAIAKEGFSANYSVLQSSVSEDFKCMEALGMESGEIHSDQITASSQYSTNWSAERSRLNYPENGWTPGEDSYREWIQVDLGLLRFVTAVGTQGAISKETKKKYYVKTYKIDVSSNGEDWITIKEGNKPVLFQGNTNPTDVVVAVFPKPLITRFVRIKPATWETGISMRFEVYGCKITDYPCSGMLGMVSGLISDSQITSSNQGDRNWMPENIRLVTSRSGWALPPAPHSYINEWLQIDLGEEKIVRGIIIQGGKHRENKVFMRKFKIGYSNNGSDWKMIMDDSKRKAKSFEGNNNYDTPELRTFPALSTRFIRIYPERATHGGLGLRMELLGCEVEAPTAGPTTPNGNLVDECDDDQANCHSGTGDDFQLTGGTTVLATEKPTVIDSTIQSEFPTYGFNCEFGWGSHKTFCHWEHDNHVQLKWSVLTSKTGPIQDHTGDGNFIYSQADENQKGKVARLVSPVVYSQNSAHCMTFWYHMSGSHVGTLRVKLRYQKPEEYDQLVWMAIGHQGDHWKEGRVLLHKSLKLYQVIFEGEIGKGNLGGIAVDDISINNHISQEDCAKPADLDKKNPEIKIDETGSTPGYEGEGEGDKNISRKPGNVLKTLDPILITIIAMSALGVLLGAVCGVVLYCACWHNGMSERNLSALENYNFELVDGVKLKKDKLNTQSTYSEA
Yeast superoxide: reduction of superoxide in aged yeast, primary screen, HTS | S. cerevisiae aged cells, superoxide DHE fluorescence; active compounds read low | superoxide response (% of plate mean), % at 10 µM | actives 0.18% (n = 330,000);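 active = superoxide response under a set limit, about three screen SD below normal, cut at about 65% in these data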;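 note: yeast aged for seven days with compound at 30 °C before DHE staining; 100% = average MFI of all compound-treated wells on the plate with controls excluded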
V-ATPase pH: regulators of yeast V-ATPase proton pumping, primary screen, pHLuorin cytosolic pH fluorescence | S. cerevisiae | actives 0.37% (n = 350,000) | response, % at 10 µM; in the data active = response mostly above about 7.3%, no sharp cut-off; inactive = mostly below about 5.4%; note: actives read high
T cruzi repl: inhibitors of intracellular T. cruzi growth, primary screen, luminescence, NIH3T3 host cells. AID 1885, 2009. T. cruzi beta-gal in NIH3T3, 90 h. actives 1.4% (n = 300,000). inhibition, % (concentration not given with the values);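 active = mean inhibition across valid replicates above about 55%, limit read from the data; inconclusive = mean below that limit but half or more replicates reach it; inactive = mean below it, under half of replicates reach it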;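 note: signal also drops with host cell toxicity which is not excluded here; 0% = plate median of DMSO wells and 100% = zero luminescence signal; higher percent means less beta-gal luminescence so fewer parasites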
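System: mouse NIH/3T3 fibroblasts infected with β-gal-expressing T. cruzi Tulahuen C4 / Input: NIH/3T3 cells, 5,000 per well / Buffer or medium: Low-serum DMEM with 2% FBS / Probe or stimulus: 5000 reporter trypomastigotes per well / Schedule: ≥90 h infection period, 3 h prior cell attachment / Measured by: GalScreen luminescence, 60 min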
An asterisk follows results filed as active; ? = inconclusive; . = not tested or not shown. Compounds with a hit are over-represented: about 3% of the library has one in this group of screens.

SMILES | HIF activator | AI-2 QS modul | CendR NRP1 mod | Yeast superoxide | V-ATPase pH | T cruzi repl
COc1ccc(/C=C2\SC(=N)N(c3nccs3)C2=O)cc1OC | 0 | 19 | -36 | 131 | 3 | 58*
N#Cc1ccc(OCCOCCNC2CCCC2)cc1 | 0 | 27 | 1 | 114 | 2 | 67*
CC(C)c1ccc2c(c1)C1(NN=C(c3ccccc3)S1)C(=O)N2 (stereo unspecified) | 4 | -91* | 11 | 130 | -2 | 66*
O=C(O)COc1ccccc1/C=N/NC(=O)CSc1nc2ccccc2n1Cc1ccccc1 | 0 | 11 | -5 | 91 | 1 | -5
O=C1c2ccc([N+](=O)[O-])cc2C(=O)N1c1c[nH]c(=O)[nH]c1=O | 0 | 21 | -2 | 100 | 0 | -3
CCC(=O)NC(=S)Nc1cccc(NC(=O)c2ccc(Cl)cc2Cl)c1 | 0 | 13 | 8 | 109 | 0 | 15
C/C=C(/C)C(=O)O[C@@H]1c2cc(OC)c(OC)c(OC)c2-c2c(cc3c(c2OC)OCO3)C[C@H](C)[C@]1(C)O | 0 | 21 | 28* | 93 | 1 | 7
CCCCC1(C)NC(=O)N(CC(=O)Nc2ccc(Cl)cc2C)C1=O (stereo unspecified) | . | . | 0 | 94 | 0 | .
CC(=O)NC(c1ccc(C)cc1)c1cc([N+](=O)[O-])c2cccnc2c1O (stereo unspecified) | 0 | ? | 8 | 108 | -1 | 55*
COc1ccc(CCNC(=O)C(=O)NCc2ccccn2)cc1 | 0 | -79* | 7 | 91 | 0 | 2
COc1cc2nc(N3CCN(c4cc(C)ccc4C)CC3)nc(N)c2cc1OC | -5 | 51 | -10 | 106 | 0 | 56*
O=C(/C=C(\c1ccccc1)n1cncn1)c1ccccc1 | 0 | 6 | 0 | 96 | 0 | 28
C=C(C)C(=O)Nc1ccc2nn(-c3ccccc3O)nc2c1 | . | . | 5 | . | -4 | .
COc1ccccc1NC(=S)N(Cc1ccco1)Cc1cc2cccc(C)c2[nH]c1=O | 0 | 29 | 40* | 99 | -1 | -7
Cc1cccc(NC(=S)/N=C(\N)Nc2nc(C)c3ccc(C)cc3n2)c1 | 2 | 11 | 1 | 94 | 0 | 60*
CC(=O)N1N=C(c2ccc(C)o2)CC1c1ccc(Br)cc1 (stereo unspecified) | 1 | 25 | 14 | 103 | -1 | 1
O=C(NCCOc1ccc(F)cc1)c1ccccc1SCc1ccccc1 | 0 | -65 | 0 | 96 | -3 | 23
Cc1c(C(=O)NCC2COc3ccccc3O2)oc2ccc(S(=O)(=O)N3CC(C)CC(C)C3)cc12 (stereo unspecified) | -1 | 15 | -1 | 94 | 3 | 63*
Cc1cccc(N2CCN(C(=S)Nc3ccc4nc(N5CCN(C)CC5)cc(C)c4c3)CC2)c1C | 0 | 9 | -2 | . | -2 | 65*
CCOC(=O)C(NC(C)=O)C(=O)Nc1ccc(C(C)(C)C)cc1 (stereo unspecified) | 0 | 34 | 2 | 104 | 2 | 7
CCc1ccc(N2CC(C(=O)Nc3ccc(S(=O)(=O)Nc4ncccn4)cc3)CC2=O)cc1 (stereo unspecified) | 0 | 16 | -2 | 107 | 0 | -1
CCC(=O)N1CCc2cc(Br)cc(S(=O)(=O)NCc3ccco3)c21 | 0 | 10 | 4 | 99 | 0 | 2
COc1cccc(NC(=O)CN(C)C(=O)c2cccc(NS(=O)(=O)c3ccc(Br)cc3)c2)c1 | . | . | 0 | . | 5 | .
CCN(CC)S(=O)(=O)c1cnccc1N1CCN(c2cccc(Cl)c2)CC1 | 0 | 31 | -8 | 102 | -2 | 65*
O=C(Nc1cc(Sc2nc3ccccc3s2)cc([N+](=O)[O-])c1)c1ccccc1F | -30 | 31 | 10 | 94 | -4 | 65*
SMILES | HIF activator | AI-2 QS modul | CendR NRP1 mod | Yeast superoxide | V-ATPase pH | T cruzi repl
Nc1ncnc(Nc2c(F)cccc2F)n1 | 0 | -1 | 12 | 102 | 1 | -18
COc1ccc(-c2nc(NC(=O)c3cc(C(C)(C)C)nn3C)sc2C)cc1 | -1 | 11 | 8 | 89 | -2 | 57*
COc1ccccc1N(CC(=O)NC1CCCC1)C(=O)CCC(=O)Nc1cc(C)on1 | 0 | 17 | 5 | 112 | -3 | -2
CCc1nc2ccc(C(=O)Nc3ccc(NC(C)=O)cc3)cn2c1N(C)CCCc1ccccc1 | . | . | -14 | . | . | .
CC(C)CCNCC(O)CON=C1c2ccccc2-c2ccccc21 (stereo unspecified) | -8 | 13 | -3 | 103 | -4 | 50
Cc1cc(C)c(C#N)c(N2CCN(CCOc3ccc(Cl)cc3)CC2)n1 | 0 | 8 | 27* | 86 | -1 | 23
OCCNc1nc(Nc2ccc(Br)cc2)nc2ccccc12 | 1 | -13 | . | 109 | . | 62*
CCn1c(C)nc2cc(C(=O)N/N=C/c3cccc(O)c3O)ccc21 | 43* | -12 | -21 | 90 | 1 | -24
CC(C)C(=O)NC(c1ccc(Cl)cc1Cl)c1ccc2cccnc2c1O (stereo unspecified) | 80* | 10 | 4 | 84 | -2 | 40
Cc1ccc(C(=O)N/N=C/c2ccc([N+](=O)[O-])s2)cc1 | -2 | 51 | -25 | 98 | -5 | 58*
O=C(Nc1nc(-c2ccc(F)cc2)cs1)C1CCN(C(=O)c2ccc(F)cc2)CC1 | -3 | 6 | 1 | 99 | -1 | 55*
Cc1ccc(SCCOCCN2CCc3ccccc3C2)cc1 | 0 | 9 | 5 | 93 | -4 | 61*
CN(C)c1ccc(/C=N/NC(=O)c2nonc2N)cc1[N+](=O)[O-] | 0 | 10 | 25* | 109 | 3 | -4
COc1ccc(NC(=O)C2C(=O)NC3(C)CC2c2ccccc2O3)cc1 (stereo unspecified) | 0 | 26 | 33* | 113 | 3 | -9
Cc1cccc(C)c1NC(=O)COn1nnc2ccc(C(F)(F)F)cc21 | 0 | 3 | 0 | 118 | 0 | -3
OC(COc1ccc(OCc2ccccc2)cc1)CN1CCCCC1 (stereo unspecified) | 2 | 13 | 1 | 105 | 2 | 56*
Cc1ccc(N(CC(N)=O)C2SC(=O)N(Cc3cccc(C(=O)O)c3)C2=O)cc1 (stereo unspecified) | 0 | 23 | 1 | 97 | -4 | -13
CCOC(=O)N1CCN(C(=O)C(C)SCc2ccccc2)CC1 (stereo unspecified) | 0 | 10 | 6 | 99 | 3 | -3
O=C(c1ccco1)N1CCN(C(=O)c2ccccc2OC(=O)C23CC4CC(CC(C4)C2)C3)CC1 | -1 | 17 | 20* | . | -7 | 13
CC(C)c1nnc(SCC(=O)NCc2ccco2)n1C | 0 | -2 | 7 | 104 | -6 | -6
